Legend:
[1] = target: T1, Inhibitor of nuclear factor kappa-B kinase subunit alpha (Homo sapiens, UniProt O15111); experiment: Inhibition of IKK1-mediated phosphorylation of GST-IkappaBalpha fusion protein afterr 60 mins by fluorescence polarization assay
T1 sequence (O15111 whole entry): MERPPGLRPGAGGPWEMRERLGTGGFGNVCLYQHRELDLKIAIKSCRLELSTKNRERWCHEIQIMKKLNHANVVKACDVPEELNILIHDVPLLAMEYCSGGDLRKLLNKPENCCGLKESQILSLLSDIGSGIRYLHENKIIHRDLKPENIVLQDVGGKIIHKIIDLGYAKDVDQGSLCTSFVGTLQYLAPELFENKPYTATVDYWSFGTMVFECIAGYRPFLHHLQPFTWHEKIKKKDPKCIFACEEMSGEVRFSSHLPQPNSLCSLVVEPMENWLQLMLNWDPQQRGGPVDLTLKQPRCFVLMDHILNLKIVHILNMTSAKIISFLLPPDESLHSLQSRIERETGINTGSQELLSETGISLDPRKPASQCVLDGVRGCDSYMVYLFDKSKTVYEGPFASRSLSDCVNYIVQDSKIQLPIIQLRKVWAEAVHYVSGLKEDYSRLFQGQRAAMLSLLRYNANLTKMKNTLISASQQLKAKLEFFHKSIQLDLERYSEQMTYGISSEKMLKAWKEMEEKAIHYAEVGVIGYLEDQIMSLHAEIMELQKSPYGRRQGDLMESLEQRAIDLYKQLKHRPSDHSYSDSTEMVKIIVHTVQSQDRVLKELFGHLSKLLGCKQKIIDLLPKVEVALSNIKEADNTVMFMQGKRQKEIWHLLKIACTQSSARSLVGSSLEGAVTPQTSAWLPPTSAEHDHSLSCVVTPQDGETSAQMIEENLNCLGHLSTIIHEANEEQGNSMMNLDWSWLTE
Outline: (§1)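 GST-IκBα (50 µg/mL) with 20 µM ATP in 25 mM Tris-HCl pH 7.5, 7.5 mM MgCl2, 1 mM DTT, 5% glycerol, BSA; reaction started by adding IKK enzyme (IKK-2 typically 3 µg/mL final) at room temperature. Stopped after 60 min with 33 mM EDTA. Phospho-IκBα quantified by fluorescence polarization, competing with a fluorescein-labelled phosphopeptide for anti-phospho-IκBα antibody.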

[2] = target: T2, Inhibitor of nuclear factor kappa-B kinase subunit beta (Homo sapiens, UniProt O14920); experiment: Inhibition of IKK2-mediated phosphorylation of GST-IkappaBalpha fusion protein afterr 60 mins by fluorescence polarization assay; outline: as §1
T2 sequence (O14920 whole entry): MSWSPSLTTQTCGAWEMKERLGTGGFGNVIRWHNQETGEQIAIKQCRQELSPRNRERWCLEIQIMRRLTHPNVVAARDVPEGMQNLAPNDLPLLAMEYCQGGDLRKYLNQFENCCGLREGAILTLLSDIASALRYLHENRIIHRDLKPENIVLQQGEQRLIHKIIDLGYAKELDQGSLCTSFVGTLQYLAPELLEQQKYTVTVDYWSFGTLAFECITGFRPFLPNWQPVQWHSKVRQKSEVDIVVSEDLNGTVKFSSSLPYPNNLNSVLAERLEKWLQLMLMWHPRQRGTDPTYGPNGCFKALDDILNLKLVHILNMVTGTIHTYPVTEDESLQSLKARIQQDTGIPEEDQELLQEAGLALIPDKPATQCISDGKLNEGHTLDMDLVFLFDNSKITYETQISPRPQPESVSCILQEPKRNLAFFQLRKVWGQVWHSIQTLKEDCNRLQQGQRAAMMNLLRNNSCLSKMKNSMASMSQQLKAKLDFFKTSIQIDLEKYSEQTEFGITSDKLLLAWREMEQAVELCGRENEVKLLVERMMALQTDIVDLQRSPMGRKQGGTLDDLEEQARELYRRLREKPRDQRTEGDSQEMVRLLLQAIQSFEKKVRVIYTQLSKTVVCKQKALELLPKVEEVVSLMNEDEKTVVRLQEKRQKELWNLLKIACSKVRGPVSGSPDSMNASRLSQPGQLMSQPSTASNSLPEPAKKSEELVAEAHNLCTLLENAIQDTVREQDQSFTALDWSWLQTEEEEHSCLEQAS

PBMC = experiment: Inhibition of LPS-induced TNFalpha production in human PBMC preincubated for 30 mins before LPS challenge measured afterr 6 hrs by ELISA; type: functional, cell-based
Outline: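 PBMCs from healthy donor blood, isolated over ficoll in RPMI containing EDTA and polymyxin, then resuspended in RPMI/10% FBS at 1 × 10^6 cells/mL. Compound preincubated 30 min, then LPS added (25 ng/mL final). Incubated 6 h at 37 °C, 5% CO2; supernatant TNF-α measured by ELISA.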

Liver microsomes [3] = experiment: Metabolic stability in rat liver microsomes assessed as clearance at 3 uM after 1 hr; type: ADME, Microsome
Outline: (§2)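 Liver microsomes (mouse, human or rat) at 1 mg/mL protein with 3 µM compound in 65 mM phosphate buffer pH 7.4 and 1 mM NADPH, 37 °C, 1 h. Samples taken at 0 and 15 min and quenched with acetonitrile. Metabolic rate calculated from parent disappearance between 0 and 15 min.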

Liver microsomes [4] = experiment: Metabolic stability in human liver microsomes assessed as clearance at 3 uM after 1 hr; type: ADME, Microsome; outline: as §2
[5] = Metabolic stability in mouse liver microsomes assessed as clearance at 3 uM after 1 hr; type: ADME, Microsome; outline: as §2
[6] = Cmax in rat at 2 mg/kg, iv; type: ADME, organism-based; set-up: dose 2 mg/kg, route intravenous; settings: in vivo
Outline: (§3)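 Some compounds were dosed as a cassette of five compounds at 2 mg/kg each, after prescreening to exclude potent CYP inhibitors (IC50 < 10 µM).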

[7] = AUC in rat at 2 mg/kg, iv; type: ADME, organism-based; set-up: dose 2 mg/kg, route intravenous; settings: plasma; outline: as §3
[8] = Half life in rat at 2 mg/kg, iv; type: ADME, organism-based; set-up: dose 2 mg/kg, route intravenous; settings: in vivo; outline: as §3
[9] = Clearance in rat at 2 mg/kg, iv; type: ADME, organism-based; set-up: dose 2 mg/kg, route intravenous; settings: in vivo; outline: as §3
[10] = Volume of distribution at steady state in rat at 2 mg/kg, iv; type: ADME, organism-based; set-up: dose 2 mg/kg, route intravenous; settings: in vivo, read-out: Vdss; outline: as §3
Mus musculus = experiment: Inhibition of LPS-induced TNFalpha release in serum of BALB/c mouse at 10 mg/kg, po administered 4 hrs before LPS challenge measured afterr 90 mins by ELISA relative to control; type: functional
Outline: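 Female BALB/c mice, 6-8 weeks old, acclimated at least 1 week. Compound given orally in 100% PEG300 (0.1 mL) about 4 h before ip LPS (E. coli O111:B4, 0.1 mL of 10 µg/mL in PBS; 50 µg/kg). Vehicle-only controls. Blood taken 90 min after LPS; serum TNF-α by ELISA; mean ± SEM, n = 8 per group.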

[11] = target: Tyrosine-protein kinase BTK (Homo sapiens, UniProt Q06187); experiment: Inhibition of Btk
Chain of Tyrosine-protein kinase BTK (Q06187 whole entry): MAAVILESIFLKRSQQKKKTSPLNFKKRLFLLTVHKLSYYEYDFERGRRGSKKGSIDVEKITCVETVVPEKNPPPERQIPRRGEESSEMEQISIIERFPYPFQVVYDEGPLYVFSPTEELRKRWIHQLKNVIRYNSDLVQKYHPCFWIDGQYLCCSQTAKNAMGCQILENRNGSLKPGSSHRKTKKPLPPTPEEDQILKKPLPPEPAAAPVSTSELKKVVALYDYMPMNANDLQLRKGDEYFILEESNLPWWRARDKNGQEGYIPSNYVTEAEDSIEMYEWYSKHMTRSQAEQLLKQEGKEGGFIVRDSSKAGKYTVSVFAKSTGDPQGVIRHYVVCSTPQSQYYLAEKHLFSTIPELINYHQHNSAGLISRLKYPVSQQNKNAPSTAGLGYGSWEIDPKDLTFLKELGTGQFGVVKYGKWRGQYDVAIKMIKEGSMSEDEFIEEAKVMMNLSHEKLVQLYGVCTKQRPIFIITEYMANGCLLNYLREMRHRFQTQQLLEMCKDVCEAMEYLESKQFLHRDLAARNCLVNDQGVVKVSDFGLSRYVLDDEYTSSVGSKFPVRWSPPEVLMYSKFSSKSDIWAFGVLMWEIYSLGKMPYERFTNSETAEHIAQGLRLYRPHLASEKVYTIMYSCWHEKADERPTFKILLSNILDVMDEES
Outline: (§4)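 In-house kinase selectivity panel of 30 kinases; enzyme inhibition values reported in µM.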

[12] = target: Cyclin-dependent kinase 2 (Homo sapiens, UniProt P24941); experiment: Inhibition of Cdk2; outline: as §4
[13] = Inhibition of IGFR; outline: as §4
[14] = target: T3, Tyrosine-protein kinase ITK/TSK (Homo sapiens, UniProt Q08881); experiment: Inhibition of Itk; outline: as §4
T3 sequence (Q08881 whole entry): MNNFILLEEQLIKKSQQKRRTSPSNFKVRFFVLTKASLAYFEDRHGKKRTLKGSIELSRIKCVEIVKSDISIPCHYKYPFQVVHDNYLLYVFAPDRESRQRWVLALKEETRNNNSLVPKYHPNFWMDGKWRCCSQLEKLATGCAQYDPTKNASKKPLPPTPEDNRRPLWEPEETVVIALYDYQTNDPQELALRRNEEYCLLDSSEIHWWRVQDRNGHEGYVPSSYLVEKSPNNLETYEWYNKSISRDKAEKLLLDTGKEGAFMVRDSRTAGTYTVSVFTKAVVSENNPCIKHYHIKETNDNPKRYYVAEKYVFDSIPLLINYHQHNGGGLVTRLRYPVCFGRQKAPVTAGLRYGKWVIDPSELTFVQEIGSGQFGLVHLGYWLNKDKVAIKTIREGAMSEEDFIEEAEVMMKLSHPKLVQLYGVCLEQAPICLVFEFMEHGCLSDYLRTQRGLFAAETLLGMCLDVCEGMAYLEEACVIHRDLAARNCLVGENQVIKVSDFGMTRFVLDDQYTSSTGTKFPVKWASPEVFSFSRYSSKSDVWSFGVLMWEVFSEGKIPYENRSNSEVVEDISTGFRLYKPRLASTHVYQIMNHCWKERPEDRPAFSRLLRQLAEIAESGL

[15] = target: T4, Inhibitor of nuclear factor kappa-B kinase subunit epsilon (Homo sapiens, UniProt Q14164); experiment: Inhibition of IKKepsilon; outline: as §4
T4 sequence (Q14164 whole entry): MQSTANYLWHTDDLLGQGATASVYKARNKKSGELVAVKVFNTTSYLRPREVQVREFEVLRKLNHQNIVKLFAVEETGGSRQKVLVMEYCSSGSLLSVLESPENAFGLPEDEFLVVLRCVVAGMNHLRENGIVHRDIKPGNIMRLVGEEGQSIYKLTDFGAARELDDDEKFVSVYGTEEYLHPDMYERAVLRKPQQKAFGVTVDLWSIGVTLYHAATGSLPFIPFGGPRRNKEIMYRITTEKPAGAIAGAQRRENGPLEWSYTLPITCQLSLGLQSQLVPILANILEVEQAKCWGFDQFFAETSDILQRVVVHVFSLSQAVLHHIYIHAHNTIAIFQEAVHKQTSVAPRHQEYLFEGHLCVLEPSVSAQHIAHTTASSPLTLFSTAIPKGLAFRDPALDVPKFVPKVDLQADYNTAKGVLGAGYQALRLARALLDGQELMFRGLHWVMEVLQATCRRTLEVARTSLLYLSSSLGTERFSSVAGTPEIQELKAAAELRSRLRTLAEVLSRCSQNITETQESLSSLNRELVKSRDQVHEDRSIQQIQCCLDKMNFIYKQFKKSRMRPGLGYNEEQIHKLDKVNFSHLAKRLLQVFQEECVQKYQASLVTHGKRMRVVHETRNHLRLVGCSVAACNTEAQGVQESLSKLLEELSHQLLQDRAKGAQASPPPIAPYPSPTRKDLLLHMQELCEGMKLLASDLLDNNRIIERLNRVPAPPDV

[16] = target: Serine/threonine-protein kinase PLK1 (Homo sapiens, UniProt P53350); experiment: Inhibition of Plk1; outline: as §4
Chain of Serine/threonine-protein kinase PLK1 (P53350 whole entry): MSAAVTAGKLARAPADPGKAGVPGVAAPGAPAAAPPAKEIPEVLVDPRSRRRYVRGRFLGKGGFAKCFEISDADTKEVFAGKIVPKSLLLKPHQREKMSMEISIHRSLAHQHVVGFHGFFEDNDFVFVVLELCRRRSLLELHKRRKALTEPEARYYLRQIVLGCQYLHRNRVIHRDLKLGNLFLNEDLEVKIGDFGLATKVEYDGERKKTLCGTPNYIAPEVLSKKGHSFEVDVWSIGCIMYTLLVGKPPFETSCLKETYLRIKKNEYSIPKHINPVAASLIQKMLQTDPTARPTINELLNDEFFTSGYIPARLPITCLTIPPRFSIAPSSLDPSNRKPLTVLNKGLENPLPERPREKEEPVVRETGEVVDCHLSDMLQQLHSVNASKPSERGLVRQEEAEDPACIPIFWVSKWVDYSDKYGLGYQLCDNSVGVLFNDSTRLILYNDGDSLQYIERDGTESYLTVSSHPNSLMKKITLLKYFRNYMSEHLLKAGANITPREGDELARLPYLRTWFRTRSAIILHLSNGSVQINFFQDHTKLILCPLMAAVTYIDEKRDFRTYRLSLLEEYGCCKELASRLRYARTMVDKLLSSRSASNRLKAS

[17] = target: Proto-oncogene tyrosine-protein kinase Src (Homo sapiens, UniProt P12931); experiment: Inhibition of Src; outline: as §4
Chain of Proto-oncogene tyrosine-protein kinase Src (P12931 2-536 limits assumed): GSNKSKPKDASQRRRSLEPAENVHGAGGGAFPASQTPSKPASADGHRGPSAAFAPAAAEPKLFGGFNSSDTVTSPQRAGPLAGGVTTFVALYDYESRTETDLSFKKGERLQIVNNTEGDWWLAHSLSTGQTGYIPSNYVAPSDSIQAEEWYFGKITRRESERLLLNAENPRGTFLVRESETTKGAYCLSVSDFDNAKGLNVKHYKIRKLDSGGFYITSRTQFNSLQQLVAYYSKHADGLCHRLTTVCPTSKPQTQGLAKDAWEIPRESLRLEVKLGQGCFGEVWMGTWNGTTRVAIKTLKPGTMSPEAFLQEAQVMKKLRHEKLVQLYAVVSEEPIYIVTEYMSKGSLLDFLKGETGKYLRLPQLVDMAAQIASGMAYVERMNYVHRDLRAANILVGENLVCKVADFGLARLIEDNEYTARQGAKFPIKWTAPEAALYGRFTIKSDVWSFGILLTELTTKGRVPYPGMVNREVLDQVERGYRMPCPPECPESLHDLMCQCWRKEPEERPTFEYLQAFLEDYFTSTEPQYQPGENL

[18] = Selectivity ratio of IC50 for IKK1 to IC50 for IKK2
Outline: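 Buffer was 25 mM Tris-HCl pH 7.5 with 7.5 mM MgCl2, 1 mM DTT, 5% glycerol and 470 µg/mL BSA. IKK-2 was typically 3 µg/mL final. Reactions ran 60 min at room temperature, stopped with 33 mM EDTA. Phospho-IκBα was read by fluorescence-polarization competition of a fluorescein phosphopeptide for an anti-phospho antibody. Ratio = IKK1 IC50/IKK2 IC50.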

Row | SMILES | IC50 [1] [µM] | IC50 [2] [µM] | CL (Liver microsomes [3]) [nmol/mg/min] | CL (Liver microsomes [4]) [nmol/mg/min] | CL [5] [nmol/mg/min] | Cmax [6] [µM] | AUC [7] [µM·h] | half-life [8] [min] | clearance [9] [mL/min/kg] | Vd [10] [L/kg] | IC50 [11] [µM] | IC50 [12] [µM] | IC50 [13] [µM] | IC50 [14] [µM] | IC50 [15] [µM] | IC50 [16] [µM] | IC50 [17] [µM] | Ratio IC50 [18] | IC50 (PBMC) [µM] | inhibition in vivo at 10 mg/kg (Mus musculus) [%]
1 | CNc1nc2sc(-c3cccc(CNC(=O)c4csnn4)c3)nc2c2c1ncn2C | 10 | 0.016 | 0.14 | 0.16 | 0.23 | 3.9 | 5 | 36 | 3 | 0.2 | – | – | – | – | – | – | – | – | 0.082 | 50
2 | CNc1nc2sc(-c3cccc(CNC(C)=O)c3)nc2c2c1ncn2C | 1.9 | 0.022 | – | – | – | – | – | – | – | – | 17 | 31 | < 50 | 9.1 | 12 | < 50 | < 50 | – | 0.35 | –
3 | CNc1nc2c(nc(-c3ccccc3)n2C)c2c1ncn2C | 4.3 | 0.52 | 0.08 | 0.13 | 0.12 | – | – | – | – | – | 14 | 23 | < 50 | 19 | 14 | 12 | < 50 | – | 0.44 | –

The next lines start with results.

Row | IC50 [1] [µM] | IC50 [2] [µM] | CL (Liver microsomes [3]) [nmol/mg/min] | CL (Liver microsomes [4]) [nmol/mg/min] | CL [5] [nmol/mg/min] | Cmax [6] [µM] | AUC [7] [µM·h] | half-life [8] [min] | clearance [9] [mL/min/kg] | Vd [10] [L/kg] | IC50 [11] [µM] | IC50 [12] [µM] | IC50 [13] [µM] | IC50 [14] [µM] | IC50 [15] [µM] | IC50 [16] [µM] | IC50 [17] [µM] | Ratio IC50 [18] | SMILES | IC50 (PBMC) [µM] | inhibition in vivo at 10 mg/kg (Mus musculus) [%]
4 | 3.5 | 0.006 | 0.12 | 0.09 | 0.25 | 3 | 2.8 | 72 | 42 | 2.8 | – | – | – | – | – | – | – | 580 | CNc1nc2sc(-c3ccccc3)nc2c2c1ncn2C | – | –
5 | 0.27 | 0.011 | 0.14 | 0.09 | 0.23 | – | – | – | – | – | 23 | 16 | < 50 | 17 | 17 | < 50 | < 50 | – | CNc1nc2oc(-c3ccccc3)nc2c2c1ncn2C | – | –
